Assay results from ChEMBL document CHEMBL3792364, “Identification and biological activity of 6-alkyl-substituted 3-methyl-pyridine-2-carbonyl amino dimethyl-benzoic acid EP4 antagonists” (Bioorg Med Chem Lett, 2016).
In brackets after ≈: the same amount, converted by molar mass. Activity calls are given as the source filed them. The rule behind the calls is not given here.

Key:
[1] = biological target: Beta-1 adrenergic receptor (Homo sapiens) (UniProt P08588); assay: Inhibition of human adrenergic beta1 receptor at 10 uM
Method in brief: (§1)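 Off-target selectivity panel covering 13 receptors, four ion channels, one transporter and one enzyme, plus prostanoid DP1, FP, IP and TP receptors and COX-1/2. Test concentration 10 µM.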

[2] = biological target: T1, Cytochrome P450 2C9 (Homo sapiens, UniProt P11712); assay: Inhibition of CYP2C9 (unknown origin) at 10 uM; assay type: ADME
Method in brief: (§2)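 Inhibition of CYP1A2, 2B6, 2C19, 2C8, 2C9, 2D6 and 3A4 tested in vitro at concentrations up to 10 µM.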

[3] = AUC in rat at 5 mg/kg, po; assay type: ADME, organism-based; details: in vivo
Method in brief: (§3)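 Rat and dog given single iv dose of 1 mg/kg and oral dose of 5 mg/kg. Oral AUC, Cmax and half-life and iv clearance were derived from plasma levels.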

[4] = biological target: T2, Cytochrome P450 2B6 (Homo sapiens, UniProt P20813); assay: Inhibition of CYP2B6 (unknown origin); assay type: ADME; method in brief: as §2
[5] = biological target: T3, Cytochrome P450 2D6 (Homo sapiens, UniProt P10635); assay: Inhibition of CYP2D6 (unknown origin) at 10 uM; assay type: ADME; method in brief: as §2
[6] = Oral bioavailability in dog at 5 mg/kg; assay type: ADME, organism-based, Canis lupus familiaris; details: in vivo
[7] = biological target: Muscarinic acetylcholine receptor M3 (Homo sapiens) (UniProt P20309); assay: Inhibition of human muscarinic M3 receptor at 10 uM; method in brief: as §1
[8] = Oral bioavailability in rat at 5 mg/kg; assay type: ADME, organism-based; details: in vivo
[9] = biological target: Adrenergic receptor alpha-2 (Rattus norvegicus) (UniProt P22086+P19328+P22909); assay: Inhibition of rat adrenergic alpha2 receptor at 10 uM; method in brief: as §1
[10] = biological target: T4, Cytochrome P450 2C8 (Homo sapiens, UniProt P10632); assay: Inhibition of CYP2C8 (unknown origin); assay type: ADME; method in brief: as §2
[11] = biological target: Prostaglandin D2 receptor (Homo sapiens) (UniProt Q13258); assay: Inhibition of prostaglandin DP1 receptor (unknown origin) at 10 uM; method in brief: as §1
[12] = Volume of distribution at steady state in rat at 1 mg/kg, iv or 5 mg/kg, po; assay type: ADME, organism-based; details: in vivo, read-out: Vdss
[13] = Half life in rat at 5 mg/kg, po; assay type: ADME, organism-based; details: in vivo; method in brief: as §3
[14] = biological target: Histamine H1 receptor (Homo sapiens) (UniProt P35367); assay: Inhibition of human histamine H1 receptor at 10 uM; method in brief: as §1
[15] = Cmax in dog at 5 mg/kg, po; assay type: ADME, organism-based, Canis lupus familiaris; parameters: dose 5 mg/kg, route oral; details: in vivo; method in brief: as §3
[16] = Clearance in rat at 1 mg/kg, iv; assay type: ADME, organism-based; details: in vivo; method in brief: as §3
[17] = biological target: Adrenergic receptor alpha-1 (Rattus norvegicus) (UniProt P15823+P23944+P43140); assay: Inhibition of rat adrenergic alpha1 receptor at 10 uM; method in brief: as §1
[18] = biological target: Prostaglandin F2-alpha receptor (Homo sapiens) (UniProt P43088); assay: Inhibition of prostaglandin FP receptor (unknown origin) at 10 uM; method in brief: as §1
[19] = biological target: L-type calcium channel diltiazem binding site (Homo sapiens, UniProt O60840+Q01668+Q13698+Q13936); assay: Inhibition of L-type calcium channel diltiazem binding site (unknown origin) at 10 uM; assay type: protein assay; method in brief: as §1
[20] = biological target: Mu-type opioid receptor (Homo sapiens) (UniProt P35372); assay: Inhibition of human Mu-type opioid receptor 10 uM; method in brief: as §1
[21] = biological target: T4, Cytochrome P450 2C8; assay: Inhibition of CYP2C8 (unknown origin) at 10 uM; assay type: ADME; method in brief: as §2
[22] = biological target: T3, Cytochrome P450 2D6; assay: Inhibition of CYP2D6 (unknown origin); assay type: ADME; method in brief: as §2
[23] = biological target: T5, Cytochrome P450 2C19 (Homo sapiens, UniProt P33261); assay: Inhibition of CYP2C19 (unknown origin) at 10 uM; assay type: ADME; method in brief: as §2
[24] = biological target: T2, Cytochrome P450 2B6; assay: Inhibition of CYP2B6 (unknown origin) at 10 uM; assay type: ADME; method in brief: as §2
[25] = biological target: Voltage-gated inwardly rectifying potassium channel KCNH2 (Homo sapiens, UniProt Q12809); assay: Inhibition of human ERG up to 100 uM by [H3]-astemizole binding assay
Method in brief: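 hERG activity measured as displacement of [3H]-astemizole binding, compound tested up to 100 µM.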

[26] = biological target: T5, Cytochrome P450 2C19; assay: Inhibition of CYP2C19 (unknown origin); assay type: ADME; method in brief: as §2
[27] = biological target: Muscarinic acetylcholine receptor M2 (Homo sapiens) (UniProt P08172); assay: Inhibition of human muscarinic M2 receptor at 10 uM; method in brief: as §1
[28] = tested on: Rattus norvegicus; assay: Antiinflammatory activity in rat adjuvant induced arthritis model assessed as suppression of Mycobacterium tuberculosis H37 RA induced paw swelling at 30 mg/kg measured from day 11 to 15 relative to vehicle control; assay type: functional, organism-based
Method in brief: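 Rat adjuvant-induced arthritis: paw widths measured, then 0.25 mg adjuvant (Mycobacterium tuberculosis H37 RA) in 100 µl mineral oil given intradermally at tail base (day 0). On day 11, width of both paws was re-measured as percent change from day 0, and rats were randomized on this and body weight before dosing. Rats were euthanized day 15 without further dosing and paw width measured.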

[29] = biological target: D(1A) dopamine receptor (Homo sapiens) (UniProt P21728); assay: Inhibition of human dopamine D1 receptor at 10 uM; method in brief: as §1
[30] = biological target: D(2) dopamine receptor (Homo sapiens) (UniProt P14416); assay: Inhibition of human dopamine D2 short receptor at 10 uM; method in brief: as §1
[31] = Aqueous solubility of compound at pH 6 at 2 mM after 20 hrs by HPLC; assay type: physicochemical; details: aqueous medium
Method in brief: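 Samples in DMSO dried 12 h, then redissolved at pH 6 at a 2 mM target concentration. Stirred 20 h, filtered through 0.7 µm GF filter. Filtrate concentration measured by HPLC against a DMSO standard curve.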

[32] = biological target: Acetylcholinesterase (Homo sapiens) (UniProt P22303); assay: Inhibition of human acetylcholinesterase at 10 uM
[33] = Cmax in rat at 5 mg/kg, po; assay type: ADME, organism-based; parameters: dose 5 mg/kg, route oral; details: in vivo; method in brief: as §3
[34] = Clearance in dog at 1 mg/kg, iv; assay type: ADME, organism-based, Canis lupus familiaris; details: in vivo; method in brief: as §3
[35] = AUC in dog at 5 mg/kg, po; assay type: ADME, organism-based, Canis lupus familiaris; details: in vivo; method in brief: as §3
[36] = biological target: Thromboxane A2 receptor (Homo sapiens) (UniProt P21731); assay: Inhibition of prostaglandin TP receptor (unknown origin) at 10 uM; method in brief: as §1
[37] = Volume of distribution at steady state in dog at 1 mg/kg, iv or 5 mg/kg, po; assay type: ADME, organism-based, Canis lupus familiaris; details: in vivo, read-out: Vdss
[38] = biological target: Prostaglandin G/H synthase 1 (Homo sapiens) (UniProt P23219); assay: Inhibition of COX1 (unknown origin) at 10 uM; method in brief: as §1
[39] = tested on: Rattus norvegicus; assay: Antiinflammatory activity in orally dosed rat MIA model assessed as inhibition of differential weight bearing measured 30 mins post dose by incapacitance test; assay type: functional, organism-based
Method in brief: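 MIA 0.3 mg in 50 µL saline injected into right knee and saline into left knee of rats on day 0. Day 12: randomized, single oral dose in 10% acacia in water plus 0.05% antifoam at 0.3–10 mg/kg, with diclofenac 5 mg/kg. Hind-limb weight distribution measured by incapacitance tester 30 min post dose. n = 5/group, Dunnett's test versus vehicle.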

[40] = biological target: T6, Cytochrome P450 1A2 (Homo sapiens, UniProt P05177); assay: Inhibition of CYP1A2 (unknown origin) at 10 uM; assay type: ADME; method in brief: as §2
[41] = biological target: T6, Cytochrome P450 1A2; assay: Inhibition of CYP1A2 (unknown origin); assay type: ADME; method in brief: as §2
[42] = biological target: L-type calcium channel dihydropyridine binding site (Homo sapiens, UniProt O60840+Q01668+Q13698+Q13936); assay: Inhibition of L-type calcium channel dihydropyridine binding site (unknown origin) at 10 uM; assay type: protein assay; method in brief: as §1
[43] = Half life in dog at 5 mg/kg, po; assay type: ADME, organism-based, Canis lupus familiaris; details: in vivo; method in brief: as §3
[44] = biological target: Beta-2 adrenergic receptor (Homo sapiens) (UniProt P07550); assay: Inhibition of human adrenergic beta2 receptor at 10 uM; method in brief: as §1
[45] = biological target: L-type calcium channel verapamil binding site (Homo sapiens, UniProt O60840+Q01668+Q13698+Q13936); assay: Inhibition of L-type calcium channel verapamil binding site (unknown origin) at 10 uM; assay type: protein assay; method in brief: as §1
[46] = biological target: T1, Cytochrome P450 2C9; assay: Inhibition of CYP2C9 (unknown origin); assay type: ADME; method in brief: as §2
[47] = biological target: Sodium-dependent noradrenaline transporter (Homo sapiens) (UniProt P23975); assay: Inhibition of human norepinephrine transporter at 10 uM
[48] = biological target: T7, Cytochrome P450 3A4 (Homo sapiens, UniProt P08684); assay: Inhibition of CYP3A4 (unknown origin) at 10 uM; assay type: ADME; method in brief: as §2
[49] = biological target: Prostaglandin G/H synthase 2 (Homo sapiens) (UniProt P35354); assay: Inhibition of COX2 (unknown origin) at 10 uM; method in brief: as §1
[50] = biological target: Prostacyclin receptor (Homo sapiens) (UniProt P43119); assay: Inhibition of prostaglandin IP receptor (unknown origin) at 10 uM; method in brief: as §1
[51] = biological target: T7, Cytochrome P450 3A4; assay: Inhibition of CYP3A4 (unknown origin); assay type: ADME; method in brief: as §2
[52] = biological target: Prostaglandin E2 receptor EP4 subtype (Homo sapiens, UniProt P35408); assay: Antagonist activity against human EP4 expressed in HEK293 cells assessed as inhibition of PGE2-stimulated production of cAMP incubated for 20 mins by HTRF assay; assay type: functional, cell-based

T6 sequence (P05177 whole entry): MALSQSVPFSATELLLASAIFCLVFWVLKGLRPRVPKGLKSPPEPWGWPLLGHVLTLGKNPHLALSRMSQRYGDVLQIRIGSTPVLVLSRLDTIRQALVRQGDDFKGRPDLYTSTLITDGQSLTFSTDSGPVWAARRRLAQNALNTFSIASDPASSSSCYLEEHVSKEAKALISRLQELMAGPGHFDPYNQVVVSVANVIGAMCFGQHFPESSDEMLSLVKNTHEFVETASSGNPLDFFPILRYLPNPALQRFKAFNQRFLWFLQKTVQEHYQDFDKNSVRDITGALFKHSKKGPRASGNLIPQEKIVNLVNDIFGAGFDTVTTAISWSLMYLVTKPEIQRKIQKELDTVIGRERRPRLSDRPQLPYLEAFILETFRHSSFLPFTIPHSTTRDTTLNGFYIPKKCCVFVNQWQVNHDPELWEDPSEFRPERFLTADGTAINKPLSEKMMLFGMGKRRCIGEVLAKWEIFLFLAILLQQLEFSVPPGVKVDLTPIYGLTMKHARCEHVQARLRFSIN
T2 sequence (P20813 whole entry): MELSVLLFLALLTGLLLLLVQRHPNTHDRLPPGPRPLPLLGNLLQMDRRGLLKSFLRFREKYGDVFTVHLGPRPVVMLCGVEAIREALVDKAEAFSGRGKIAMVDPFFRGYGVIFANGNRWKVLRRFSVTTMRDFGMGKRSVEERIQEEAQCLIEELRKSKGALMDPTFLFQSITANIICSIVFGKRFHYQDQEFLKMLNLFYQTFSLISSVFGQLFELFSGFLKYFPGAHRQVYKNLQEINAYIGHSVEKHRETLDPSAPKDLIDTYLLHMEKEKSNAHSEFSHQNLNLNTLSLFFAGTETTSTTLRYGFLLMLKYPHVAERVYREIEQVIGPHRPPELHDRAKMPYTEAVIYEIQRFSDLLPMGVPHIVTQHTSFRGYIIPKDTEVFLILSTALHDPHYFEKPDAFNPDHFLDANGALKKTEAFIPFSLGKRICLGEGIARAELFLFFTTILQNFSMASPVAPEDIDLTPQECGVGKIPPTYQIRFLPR
T5 sequence (P33261 whole entry): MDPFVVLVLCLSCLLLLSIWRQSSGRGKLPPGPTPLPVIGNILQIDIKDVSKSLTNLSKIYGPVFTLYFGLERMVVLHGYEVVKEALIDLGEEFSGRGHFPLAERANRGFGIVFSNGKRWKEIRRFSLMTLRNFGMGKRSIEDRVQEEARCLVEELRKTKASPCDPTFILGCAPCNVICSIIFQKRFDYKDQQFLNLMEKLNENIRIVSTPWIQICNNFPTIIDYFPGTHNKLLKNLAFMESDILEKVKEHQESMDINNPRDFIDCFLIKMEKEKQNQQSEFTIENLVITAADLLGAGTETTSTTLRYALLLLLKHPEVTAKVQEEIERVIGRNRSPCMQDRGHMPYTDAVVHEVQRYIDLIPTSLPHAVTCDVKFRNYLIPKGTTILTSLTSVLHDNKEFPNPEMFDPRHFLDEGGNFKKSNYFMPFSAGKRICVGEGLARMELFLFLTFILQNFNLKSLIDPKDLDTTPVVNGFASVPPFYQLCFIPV
T3 sequence (P10635 whole entry): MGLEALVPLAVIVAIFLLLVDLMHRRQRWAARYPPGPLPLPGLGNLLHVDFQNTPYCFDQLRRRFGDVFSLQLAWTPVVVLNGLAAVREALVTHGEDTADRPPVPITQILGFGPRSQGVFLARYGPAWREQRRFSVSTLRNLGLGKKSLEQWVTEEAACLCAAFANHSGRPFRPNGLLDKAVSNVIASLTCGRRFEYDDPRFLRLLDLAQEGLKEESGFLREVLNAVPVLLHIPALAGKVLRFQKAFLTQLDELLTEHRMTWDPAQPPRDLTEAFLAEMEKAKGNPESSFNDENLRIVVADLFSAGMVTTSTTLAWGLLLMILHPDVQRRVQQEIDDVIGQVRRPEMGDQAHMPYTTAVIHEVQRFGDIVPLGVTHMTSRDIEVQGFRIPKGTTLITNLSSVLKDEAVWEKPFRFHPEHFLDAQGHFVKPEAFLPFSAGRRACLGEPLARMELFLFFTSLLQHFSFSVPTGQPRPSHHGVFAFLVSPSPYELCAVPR
T4 sequence (P10632 whole entry): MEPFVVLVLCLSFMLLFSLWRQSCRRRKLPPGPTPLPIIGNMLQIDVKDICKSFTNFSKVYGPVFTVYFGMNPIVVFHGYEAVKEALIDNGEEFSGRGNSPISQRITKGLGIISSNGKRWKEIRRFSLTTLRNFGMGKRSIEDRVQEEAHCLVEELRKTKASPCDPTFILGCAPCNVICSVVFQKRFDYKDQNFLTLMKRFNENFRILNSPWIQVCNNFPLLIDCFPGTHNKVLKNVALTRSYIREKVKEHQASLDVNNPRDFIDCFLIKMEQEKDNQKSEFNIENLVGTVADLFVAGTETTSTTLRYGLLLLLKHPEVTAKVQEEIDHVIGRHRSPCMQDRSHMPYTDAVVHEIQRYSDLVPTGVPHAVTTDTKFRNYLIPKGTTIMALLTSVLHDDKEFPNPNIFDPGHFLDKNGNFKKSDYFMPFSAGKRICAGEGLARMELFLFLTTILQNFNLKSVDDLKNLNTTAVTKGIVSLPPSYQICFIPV
T7 sequence (P08684 whole entry): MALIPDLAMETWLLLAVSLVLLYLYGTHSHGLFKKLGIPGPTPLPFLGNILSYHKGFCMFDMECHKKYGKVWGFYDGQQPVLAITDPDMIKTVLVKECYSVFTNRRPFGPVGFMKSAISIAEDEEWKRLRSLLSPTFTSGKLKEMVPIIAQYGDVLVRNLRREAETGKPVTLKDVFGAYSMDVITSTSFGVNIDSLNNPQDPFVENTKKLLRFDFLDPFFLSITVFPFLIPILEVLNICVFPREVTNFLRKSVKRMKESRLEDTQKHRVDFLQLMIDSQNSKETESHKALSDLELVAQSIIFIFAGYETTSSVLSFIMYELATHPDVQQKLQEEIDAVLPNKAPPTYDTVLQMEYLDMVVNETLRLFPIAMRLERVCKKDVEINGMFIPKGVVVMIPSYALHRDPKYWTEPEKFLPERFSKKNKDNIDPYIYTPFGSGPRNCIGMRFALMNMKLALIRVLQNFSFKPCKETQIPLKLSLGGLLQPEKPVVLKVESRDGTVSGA
T1 sequence (P11712 whole entry): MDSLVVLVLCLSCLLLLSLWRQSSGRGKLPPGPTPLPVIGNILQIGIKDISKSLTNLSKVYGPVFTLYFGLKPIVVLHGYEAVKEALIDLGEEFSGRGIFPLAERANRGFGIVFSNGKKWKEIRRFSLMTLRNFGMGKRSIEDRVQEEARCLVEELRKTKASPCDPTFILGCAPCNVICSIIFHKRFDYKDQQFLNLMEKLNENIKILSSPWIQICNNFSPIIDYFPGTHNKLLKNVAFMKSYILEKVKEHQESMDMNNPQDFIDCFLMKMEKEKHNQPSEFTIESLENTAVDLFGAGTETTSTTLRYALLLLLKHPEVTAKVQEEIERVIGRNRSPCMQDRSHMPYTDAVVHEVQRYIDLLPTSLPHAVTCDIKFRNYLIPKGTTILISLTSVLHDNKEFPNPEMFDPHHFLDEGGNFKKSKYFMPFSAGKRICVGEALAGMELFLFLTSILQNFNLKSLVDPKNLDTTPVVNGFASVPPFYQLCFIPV
Sequence of Thromboxane A2 receptor (Homo sapiens) (P21731 whole entry): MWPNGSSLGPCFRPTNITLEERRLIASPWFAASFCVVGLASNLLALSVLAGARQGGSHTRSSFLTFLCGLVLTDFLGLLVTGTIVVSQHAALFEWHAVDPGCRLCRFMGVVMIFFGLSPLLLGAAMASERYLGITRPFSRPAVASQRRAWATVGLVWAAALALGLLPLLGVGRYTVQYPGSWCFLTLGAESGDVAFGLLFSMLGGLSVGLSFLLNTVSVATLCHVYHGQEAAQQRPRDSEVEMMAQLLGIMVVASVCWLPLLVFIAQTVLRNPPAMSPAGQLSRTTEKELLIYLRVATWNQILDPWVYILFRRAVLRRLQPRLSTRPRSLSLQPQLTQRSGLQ
Sequence of Muscarinic acetylcholine receptor M2 (Homo sapiens) (P08172 whole entry): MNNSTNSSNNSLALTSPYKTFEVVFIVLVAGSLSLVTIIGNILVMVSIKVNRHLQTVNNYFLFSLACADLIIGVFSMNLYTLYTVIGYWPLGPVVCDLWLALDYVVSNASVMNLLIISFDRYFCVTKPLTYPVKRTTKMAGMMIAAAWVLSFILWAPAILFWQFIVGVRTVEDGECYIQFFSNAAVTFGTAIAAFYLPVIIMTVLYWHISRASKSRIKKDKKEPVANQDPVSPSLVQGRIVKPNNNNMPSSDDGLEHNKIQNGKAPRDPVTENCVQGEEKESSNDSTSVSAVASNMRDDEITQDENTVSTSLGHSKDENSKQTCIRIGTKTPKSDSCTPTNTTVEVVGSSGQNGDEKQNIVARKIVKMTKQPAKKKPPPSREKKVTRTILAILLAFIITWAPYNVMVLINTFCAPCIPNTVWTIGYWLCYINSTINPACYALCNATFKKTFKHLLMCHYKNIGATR
Sequence of Beta-1 adrenergic receptor (Homo sapiens) (P08588 whole entry, looked up): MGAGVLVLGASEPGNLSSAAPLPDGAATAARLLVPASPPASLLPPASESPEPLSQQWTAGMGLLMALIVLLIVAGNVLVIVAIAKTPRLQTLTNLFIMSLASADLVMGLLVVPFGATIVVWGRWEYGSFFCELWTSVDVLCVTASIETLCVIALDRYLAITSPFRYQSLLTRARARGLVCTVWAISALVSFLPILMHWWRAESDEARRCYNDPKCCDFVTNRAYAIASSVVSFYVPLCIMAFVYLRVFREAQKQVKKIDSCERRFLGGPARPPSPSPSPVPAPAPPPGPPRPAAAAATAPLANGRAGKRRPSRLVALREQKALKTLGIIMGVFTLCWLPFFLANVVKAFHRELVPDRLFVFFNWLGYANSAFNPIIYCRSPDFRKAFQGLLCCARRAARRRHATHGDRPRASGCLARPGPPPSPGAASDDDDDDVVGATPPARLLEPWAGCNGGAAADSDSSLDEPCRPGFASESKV

Cc1ccc(N2CCC(O)CC2)nc1C(=O)Nc1c(C)cc(C(=O)O)cc1C
inhibition [1]: 3%
inhibition (INH) [2]: Not Active
AUC [3]: 9670 ng·h/mL
IC50 [4]: > 10 µM
inhibition (INH) [5]: Not Active
bioavailability [6]: 75%
inhibition [7]: 0%
bioavailability [8]: 34%
inhibition [9]: -4%
IC50 [10]: > 10 µM
inhibition [11]: inactive
Vd [12]: 0.34 L/kg
half-life [13]: 5.1 h
inhibition [14]: -3%
Cmax [15]: 1870 ng/mL
clearance [16]: 3 mL/min/kg
inhibition [17]: -8%
inhibition [18]: inactive
inhibition at 10 µM [19]: -23%
inhibition [20]: -8%
inhibition (INH) [21]: Not Active
IC50 [22]: > 10 µM
inhibition (INH) [23]: Not Active
inhibition (INH) [24]: Not Active
inhibition (INH) [25]: Not Active
IC50 [26]: > 10 µM
inhibition [27]: 6%
Activity [28]: Active
inhibition [29]: 14%
inhibition [30]: 5%
solubility at 20 h, 2000 µM [31]: 762 µg/mL (≈ 1990 µM)
inhibition [32]: 7%
Cmax [33]: 3100 ng/mL
clearance [34]: 10 mL/min/kg
AUC [35]: 6320 ng·h/mL
inhibition [36]: inactive
Vd [37]: 1.73 L/kg
inhibition [38]: inactive
Activity [39]: Dose-dependent effect
inhibition (INH) [40]: Not Active
IC50 [41]: > 10 µM
inhibition at 10 µM [42]: -39%
half-life [43]: 5.1 h
inhibition [44]: -2%
inhibition at 10 µM [45]: 1%
IC50 [46]: > 10 µM
inhibition [47]: 7%
inhibition (INH) [48]: Not Active
inhibition [49]: inactive
inhibition [50]: inactive
IC50 [51]: > 10 µM

Cc1ccc(N2CCC(C)(O)CC2)nc1C(=O)Nc1c(C)ccc(C(=O)O)c1C
IC50 [52]: 0.0879 µM
